What was measured:
[1] = Inhibition of HIV protease by fluorescence energy transfer assay; set-up: species or system Human immunodeficiency virus
[2] = tested on: Human immunodeficiency virus 1; assay: Antiviral activity against HIV1 LAI in human MT2 cells by MTT assay; type: functional, organism-based; conditions: Human immunodeficiency virus 1, LAI
[3] = tested on: Human immunodeficiency virus 1; assay: Antiviral activity against multidrug-resistant HIV1 isolate MM infected in PHA-stimulated PBMC assessed as inhibition of p24 […] protein; type: functional, organism-based; conditions: Human immunodeficiency virus 1, isolate MM
How it was run: (§1)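 Clinical HIV-1 isolates were tested in PHA-stimulated peripheral blood mononuclear cells as targets, with inhibition of p24 Gag protein production as the end point. Each value was determined in duplicate or triplicate and derived from three independent experiments.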

[4] = tested on: Human immunodeficiency virus 1; assay: Antiviral activity against wild type HIV1 isolate ERS104pre infected in PHA-stimulated PBMC assessed as inhibition of p24 […] protein; type: functional, organism-based; conditions: Human immunodeficiency virus 1, isolate ERS104pre; how it was run: as §1
[5] = tested on: Human immunodeficiency virus 1; assay: Antiviral activity against multidrug-resistant HIV1 isolate TM infected in PHA-stimulated PBMC assessed as inhibition of p24 […] protein; type: functional, organism-based; conditions: Human immunodeficiency virus 1, isolate TM; how it was run: as §1
[6] = tested on: Human immunodeficiency virus 1; assay: Ratio of EC50 for multidrug-resistant HIV1 isolate C to EC50 for wild type HIV1 isolate ERS104pre; type: functional
How it was run: (§2)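 Fold change is the EC50 against each multidrug-resistant isolate divided by the EC50 against HIV-1ERS104pre. EC50s came from PHA-stimulated PBMC with a p24 Gag production end point, run in duplicate or triplicate across three independent experiments.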

[7] = tested on: Human immunodeficiency virus 1; assay: Antiviral activity against multidrug-resistant HIV1 isolate G infected in PHA-stimulated PBMC assessed as inhibition of p24 […] protein; type: functional, organism-based; conditions: Human immunodeficiency virus 1, isolate G; how it was run: as §1
[8] = tested on: Human immunodeficiency virus 1; assay: Ratio of EC50 for multidrug-resistant HIV1 isolate MM to EC50 for wild type HIV1 isolate ERS104pre; type: functional; how it was run: as §2
[9] = tested on: Human immunodeficiency virus 1; assay: Antiviral activity against multidrug-resistant HIV1 isolate C infected in PHA-stimulated PBMC assessed as inhibition of p24 […] protein; type: functional, organism-based; conditions: Human immunodeficiency virus 1, isolate C; how it was run: as §1
[10] = tested on: Human immunodeficiency virus 1; assay: Ratio of EC50 for multidrug-resistant HIV1 isolate TM to EC50 for wild type HIV1 isolate ERS104pre; type: functional; how it was run: as §2
[11] = tested on: Human immunodeficiency virus 1; assay: Ratio of EC50 for multidrug-resistant HIV1 isolate G to EC50 for wild type HIV1 isolate ERS104pre; type: functional; how it was run: as §2
[12] = tested on: Human immunodeficiency virus 1; assay: Antiviral activity against saquinavir-resistant HIV1 NL4-3; type: functional, organism-based; conditions: Human immunodeficiency virus 1, NL4-3
[13] = tested on: Human immunodeficiency virus 1; assay: Antiviral activity against ritonavir-resistant HIV1 NL4-3; type: functional, organism-based; conditions: Human immunodeficiency virus 1, NL4-3
[14] = tested on: Human immunodeficiency virus 1; assay: Antiviral activity against amprenavir-resistant HIV1 NL4-3; type: functional, organism-based; conditions: Human immunodeficiency virus 1, NL4-3
[15] = tested on: Human immunodeficiency virus 1; assay: Antiviral activity against atazanavir-resistant HIV1 NL4-3; type: functional, organism-based; conditions: Human immunodeficiency virus 1, NL4-3
[16] = tested on: Human immunodeficiency virus 1; assay: Antiviral activity against lopinavir-resistant HIV1 NL4-3; type: functional, organism-based; conditions: Human immunodeficiency virus 1, NL4-3
[17] = tested on: Human immunodeficiency virus 1; assay: Antiviral activity against nelfinavir-resistant HIV1 NL4-3; type: functional, organism-based; conditions: Human immunodeficiency virus 1, NL4-3
[18] = tested on: Human immunodeficiency virus 1; assay: Antiviral activity against indinavir-resistant HIV1 NL4-3; type: functional, organism-based; conditions: Human immunodeficiency virus 1, NL4-3

COc1ccc(S(=O)(=O)N(C[C@@H]2CCC(=O)N2)C[C@@H](O)[C@H](Cc2ccccc2)NC(=O)O[C@H]2CO[C@H]3OCC[C@H]32)cc1
Ki [1]: 0.85 nM | IC50 [2]: 480 nM

COc1ccc(S(=O)(=O)N(C[C@H]2COC(=O)N2)C[C@@H](O)[C@H](Cc2ccccc2)NC(=O)O[C@H]2CO[C@H]3OCC[C@H]32)cc1
Ki [1]: 0.035 nM | IC50 [2]: 310 nM

COc1ccc(S(=O)(=O)N(C[C@@H]2CCC(=O)N2)C[C@@H](O)[C@H](Cc2ccccc2)NC(=O)O[C@@H]2C[C@@H]3CCO[C@@H]3C2)cc1
Ki [1]: 0.31 nM | IC50 [2]: 230 nM

CC(C)(C)NC(=O)[C@@H]1CN(Cc2cccnc2)CCN1C[C@@H](O)C[C@@H](Cc1ccccc1)C(=O)N[C@H]1c2ccccc2C[C@H]1O.O
EC50 [3]: > 1000 nM | EC50 [4]: 28 nM | EC50 [5]: > 1000 nM | Ratio EC50 [6]: >36 | EC50 [7]: 290 nM | Ratio EC50 [8]: >36 | EC50 [9]: > 1000 nM | Ratio EC50 [10]: >36 | Ratio EC50 [11]: 10

COc1ccc(S(=O)(=O)N(C[C@@H]2COC(=O)N2)C[C@@H](O)[C@H](Cc2ccccc2)NC(=O)O[C@H]2CO[C@H]3OCC[C@H]32)cc1
Ki [1]: 0.28 nM | IC50 [2]: 480 nM

Nc1ccc(S(=O)(=O)N(C[C@H]2COC(=O)N2)C[C@@H](O)[C@H](Cc2ccccc2)NC(=O)O[C@H]2CO[C@H]3OCC[C@H]32)cc1
Ki [1]: 0.24 nM | IC50 [2]: > 1000 nM

Nc1ccc(S(=O)(=O)N(C[C@@H]2CCC(=O)N2)C[C@@H](O)[C@H](Cc2ccccc2)NC(=O)O[C@@H]2C[C@@H]3CCO[C@@H]3C2)cc1
Ki [1]: 1.27 nM | IC50 [2]: > 1000 nM

COc1ccc(S(=O)(=O)N(C[C@H]2CCC(=O)N2)C[C@@H](O)[C@H](Cc2ccccc2)NC(=O)O[C@@H]2C[C@@H]3CCO[C@@H]3C2)cc1
EC50 [12]: 36 nM | EC50 [3]: 42 nM | EC50 [4]: 28 nM | EC50 [5]: 29 nM | Ratio EC50 [6]: 1 | EC50 [13]: 36 nM | EC50 [7]: 27 nM | EC50 [14]: 36 nM | Ratio EC50 [8]: 2 | EC50 [15]: 36 nM | EC50 [9]: 23 nM | EC50 [16]: 36 nM | EC50 [17]: 36 nM | EC50 [18]: 36 nM | IC50 [2]: 26 nM | Ratio EC50 [10]: 1 | Ratio EC50 [11]: 1

Nc1ccc(S(=O)(=O)N(C[C@@H]2CCC(=O)N2)C[C@@H](O)[C@H](Cc2ccccc2)NC(=O)O[C@H]2CO[C@H]3OCC[C@H]32)cc1
Ki [1]: 0.28 nM

Nc1ccc(S(=O)(=O)N(C[C@H]2CCC(=O)N2)C[C@@H](O)[C@H](Cc2ccccc2)NC(=O)O[C@@H]2C[C@@H]3CCO[C@@H]3C2)cc1
Ki [1]: 0.31 nM | IC50 [2]: 600 nM

Nc1ccc(S(=O)(=O)N(C[C@H]2CCC(=O)N2)C[C@@H](O)[C@H](Cc2ccccc2)NC(=O)O[C@H]2CO[C@H]3OCC[C@H]32)cc1
Ki [1]: 0.85 nM | IC50 [2]: > 1000 nM

CC(C)CN(C[C@@H](O)[C@H](Cc1ccccc1)NC(=O)O[C@H]1CCOC1)S(=O)(=O)c1ccc(N)cc1
EC50 [3]: 320 nM | EC50 [4]: 25 nM | EC50 [5]: 250 nM | Ratio EC50 [6]: 14 | EC50 [7]: 330 nM | Ratio EC50 [8]: 13 | EC50 [9]: 350 nM | Ratio EC50 [10]: 10 | Ratio EC50 [11]: 13

Nc1ccc(S(=O)(=O)N(C[C@@H]2COC(=O)N2)C[C@@H](O)[C@H](Cc2ccccc2)NC(=O)O[C@H]2CO[C@H]3OCC[C@H]32)cc1
Ki [1]: 0.31 nM

COc1ccc(S(=O)(=O)N(C[C@H]2CCC(=O)N2)C[C@@H](O)[C@H](Cc2ccccc2)NC(=O)O[C@H]2CO[C@H]3OCC[C@H]32)cc1
Ki [1]: 0.12 nM | IC50 [2]: 250 nM

Source: ChEMBL document CHEMBL1136990, “Design of HIV-1 protease inhibitors with pyrrolidinones and oxazolidinones as novel P1'-ligands to enhance backbone-binding interactions with protease: synthesis, biological evaluation, and protein-ligand X-ray studies” (J Med Chem, 2009)
